Source: PubChem BioAssay
In the library only some 3.9% were active in any assay of this set; here they are far more common.
TAAR1 ag: human TAAR1 agonism. CHO RD-HGA16 TAAR1, Fluo-8 calcium fluorescence; vehicle wells 0%, saturating PEA agonist 100%. AID 624467. 360,000 compounds, 0.99% hits. Q96RJ0. activation, % at 3 µM;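 active = activation above the mean activation of all test compounds in the run plus 3 SD, cut at about 38% in these data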
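Signal – calcium-sensitive Fluo-8 signal, excitation 470-495, emission 515-575 nm · System – RD-HGA16 (CHO) cells co-expressing Gα16 and hTAAR1 · Incubation – 17-24 h seeding, 75 min 37 °C dye, 30 min RT · Compound dosing – 3 µM single concentration · Repeats – no replicates (n 1)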
TAAR1 antagonist: antagonists of human TAAR1. CHO RD-HGA16 TAAR1, Fluo-8 calcium fluorescence, antagonist. 360,000 compounds, 1.5% hits. inhibition, % at 3 µM. AID 624466;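 active = inhibition above a per-plate cutoff, the mean inhibition of test compounds on that plate plus 3 SD, cut at about 49% in these data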;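 note: 0% = DMSO plus EC80 beta-PEA response and 100% = DMSO alone without agonist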
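Material: CHO RD-HGA16 cells bearing hTAAR1; compound dosing: one-point dosing, 3 µM nominal final; schedule: dye loading 75 min at 37 °C, then 30 min room temperature; measured by: calcium fluorescence with Fluo-8; control set: vehicle and agonist controls; replication: n of 1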
CRFR2-BP antag: blocks CRF-induced signaling of the CRF-BP/CRF-R2 complex | HEK293 CRF-R2/CRF-BP, CRF-induced calcium fluorescence | inhibition, % at 11.8 µM | 350,000 compounds, 0.59% hits;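 active = inhibition of the ligand-induced calcium signal above about 50% at the single tested concentration, limit read from the data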
TMEM16A inh: inhibitors of mouse TMEM16A calcium-activated chloride channel; normalized B-score (activity score, 25-100; higher = stronger inhibition) at 10 µM; 310,000 compounds, 1.2% hits; HEK293 TMEM16A/YFP iodide influx fluorescence, ionomycin; Q8BHY3; AID 588511;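 active = ratio plate-corrected score three or more library SD toward inhibition, starting fluorescence score within five deviations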;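 note: score derived from kinetic fluorescence span divided by baseline fluorescence per well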
CRFR2-BP ag: agonists of human CRF-binding protein/CRF-R2 receptor complex; activation, % at 13.2 µM; HEK293 CRF-R2/CRF-BP, calcium dye fluorescence (FLIPR); percent of saturating CRF peptide response; AID 588473; 350,000 compounds, 0.46% hits;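 active = activation of at least 50%, plus an integration ratio under a set limit after plate pattern correction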;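 note: plate controls were neutral control wells without compound for no effect and CRF at EC100 for full effect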
ANO1 activ: mouse TMEM16A channel activation, primary screen. HEK293 TMEM16A/YFP-H148Q/I152L, iodide quench fluorescence; hits give low values. B-score at 10 µM. 340,000 compounds, 0.3% hits;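 active = fluorescence-ratio B-score plate-corrected deviation score at least 3 library SD below zero, with starting fluorescence score within 5 deviations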;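 note: channel opened by trigger with iodide after compound preincubation; score built on the fluorescence ratio of max minus min over baseline; more negative score means more quench and so TMEM16A activation or potentiation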
TMEM16A reconf: re-confirmation of mouse TMEM16A chloride channel inhibitors | HEK293 TMEM16A/YFP-H148Q, iodide quench fluorescence; ionomycin added to raise cell calcium | 2,300 compounds, 39% hits | shares compounds with TMEM16A inh | inhibition, % at 10 µM;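 active = mean duplicate percent inhibition, scaled so buffer wells are 0 and the reference blocker 100, over three buffer SD above buffer mean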
HEK293 Ca mobil: calcium mobilization counter-screen hit for TMEM16A inhibitor series | shares compounds with TMEM16A inh | calcium response (% of ionomycin), % at 10 µM | TMEM16A/YFP HEK293, Fluo4 calcium mobilization | 2,300 compounds, 2% hits;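 active = duplicate-averaged calcium signal over 20% of the ionomycin maximum, relative to buffer baseline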;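 note: each well's signal is peak minus trough fluorescence divided by its pre-addition baseline; 0% = buffer wells and 100% = ionomycin wells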
YFP-HEK293 quench: parental YFP-HEK293 iodide quench counter-screen activity; shares compounds with TMEM16A inh; YFP ratio F(max-min)/F0 at 10 µM; 2,300 tested, under 10 active; ionomycin;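 active = yellow fluorescent protein signal ratio exceeding the buffer control mean by over 5 SD of those controls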;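 note: ratio is mean of duplicate wells from kinetic YFP trace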
ClC-1 rat inh: selectivity of TMEM16A inhibitors: inhibition of rat ClC-1 chloride channel | shares compounds with TMEM16A inh | CHO ClC-1-YFP, iodide influx fluorescence quench; iodide control reads 0, buffer control 100 | ratio percent, % at 10 µM | 2,300 tested, under 10 active | AID 652236;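 active = duplicate-mean ratio percent above the mean of iodide-only control wells, which defines zero, plus 5 of their SD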;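 note: higher percent means stronger block of ClC-1 iodide influx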
Target sequence (P35524 whole entry, looked up): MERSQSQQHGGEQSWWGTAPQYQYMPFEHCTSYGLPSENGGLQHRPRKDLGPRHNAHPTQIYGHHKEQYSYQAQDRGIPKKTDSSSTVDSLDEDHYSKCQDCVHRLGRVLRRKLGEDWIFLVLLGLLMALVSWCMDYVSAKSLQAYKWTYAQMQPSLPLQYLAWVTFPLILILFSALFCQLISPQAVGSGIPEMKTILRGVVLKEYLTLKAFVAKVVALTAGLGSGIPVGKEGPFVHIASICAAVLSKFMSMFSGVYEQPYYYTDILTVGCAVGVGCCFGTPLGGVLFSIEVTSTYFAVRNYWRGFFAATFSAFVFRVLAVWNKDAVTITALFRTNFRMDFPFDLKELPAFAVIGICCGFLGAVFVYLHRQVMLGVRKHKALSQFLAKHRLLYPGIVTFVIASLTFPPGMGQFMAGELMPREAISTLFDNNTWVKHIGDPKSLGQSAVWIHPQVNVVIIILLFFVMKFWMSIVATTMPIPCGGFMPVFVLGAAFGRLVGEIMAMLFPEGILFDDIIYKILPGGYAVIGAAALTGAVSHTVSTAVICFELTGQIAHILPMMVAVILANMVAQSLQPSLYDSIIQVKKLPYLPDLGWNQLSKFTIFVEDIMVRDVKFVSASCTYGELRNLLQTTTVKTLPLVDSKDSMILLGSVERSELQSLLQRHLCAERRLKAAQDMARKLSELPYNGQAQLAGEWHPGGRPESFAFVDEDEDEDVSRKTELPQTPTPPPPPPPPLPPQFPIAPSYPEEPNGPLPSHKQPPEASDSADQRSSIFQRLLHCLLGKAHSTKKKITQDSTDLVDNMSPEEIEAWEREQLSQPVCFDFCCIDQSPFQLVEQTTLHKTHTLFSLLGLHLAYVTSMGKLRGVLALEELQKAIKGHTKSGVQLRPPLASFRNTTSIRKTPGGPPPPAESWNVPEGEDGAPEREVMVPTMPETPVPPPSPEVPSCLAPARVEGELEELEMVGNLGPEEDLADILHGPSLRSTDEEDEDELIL
* = called active by the depositor; i = inactive; nt = no result shown.

SMILES | TAAR1 ag | TAAR1 antagonist | CRFR2-BP antag | TMEM16A inh | CRFR2-BP ag | ANO1 activ | TMEM16A reconf | HEK293 Ca mobil | YFP-HEK293 quench | ClC-1 rat inh
CCN(Cc1ccncc1)C(=O)c1cc(COc2c(C)cccc2C)on1 | -1 | -7 | 4 | i | -1 | i | nt | nt | nt | nt
CC(=O)c1c(C)nn(CC(O)COc2ccc3c(c2)CCC3)c1C (stereo not given) | 6 | 4 | -9 | 25* | -3 | i | i | i | -1.1 | -6
C=CCc1c(O)c(CC)cc2c(C)cc(=O)oc12 | 4 | -16 | -14 | i | 0 | i | nt | nt | nt | nt
COC(=O)c1ccccc1NC(=O)COC(=O)c1ccccc1N=Nc1ccc(N(C)C)cc1 | 6 | -8 | -5 | i | -3 | i | nt | nt | nt | nt
Cc1ccc(-c2csc(NC(=O)c3ccc(Br)cc3)c2C(=O)O)cc1 | -1 | 24 | 16 | 100* | -1 | i | 28%* | i | -1.2 | 0
CC(C)CNC(=O)C1(C)CCCN1C(=O)CCc1cccs1 (stereo not given) | 3 | -8 | nt | nt | nt | nt | nt | nt | nt | nt
Cc1ccc(C(=O)NC2CCN(CC(=O)NC3CCC(C)CC3)CC2)cc1 (stereo not given) | 0 | -12 | -8 | i | 0 | i | nt | nt | nt | nt
COc1cccc(N/C=C(\C#N)c2ccc(OCCCF)cc2)c1 | 2 | 27 | 4 | 100* | -1 | i | i | i | -0.87 | -1
CC(C)=C1C2CCC1C1C(=O)N(CCc3ccccc3)C(=O)C21 (stereo not given) | 11 | 11 | -3 | i | -2 | i | nt | nt | nt | nt
Clc1ccc(OCCSCc2nc3ccccc3[nH]2)cc1 | 0 | 9 | 6 | 100* | 2 | i | 20%* | i | -1.2 | -4
COc1ccccc1C(c1nnnn1C(C)C)N1CCN(C(=O)c2ccco2)CC1 (stereo not given) | 1 | -10 | -10 | i | -1 | i | nt | nt | nt | nt
O=[n+]1c2c(n([O-])c3cc(F)c(N4CCCC4)cc31)CCC2 | 16 | 4 | -35 | i | 47 | i | nt | nt | nt | nt
COc1ccc(Br)cc1C(=O)Nc1ccccc1N1CCCC1 | -1 | -68 | -12 | 100* | 0 | i | 24%* | i | -0.99 | -14
O=C(CSc1ncc(-c2ccccc2)n1-c1ccccc1)NCc1ccco1 | 9 | -9 | 33 | 25* | -1 | i | i | i | -0.98 | -8
CN(C)S(=O)(=O)c1cccc(NC(=O)CSc2ncnc3ccccc23)c1 | 6 | 16 | -5 | 25* | 0 | i | i | i | -0.95 | -10
COc1ccc(OC)c(/C=C2\SC(=S)N(NS(=O)(=O)c3ccc(C)cc3)C2=O)c1 | 0 | -5 | 36 | i | 3 | i | nt | nt | nt | nt
Clc1ccc(OCCN2CCN(c3ncnc4sccc34)CC2)cc1 | 13 | 17 | -17 | 100* | 0 | i | 16%* | i | -1.2 | -32
CC1(C)c2[nH]c3ccccc3c2C[C@H]2C(=O)N(Cc3cccc(F)c3)C(=O)N21 | 12 | 19 | -6 | i | -2 | i | nt | nt | nt | nt
